Test results taken from ChEMBL document CHEMBL1275584, “Genetically engineered lipopeptide antibiotics related to A54145 and daptomycin with improved properties” (Antimicrob Agents Chemother, 2010).
Converted amounts (≈) assume the structure as drawn.

Tests used:
[1] = tested on: Staphylococcus aureus; assay: Antibacterial activity against daptomycin sensitive and methicillin susceptible Staphylococcus aureus 42 by CLSI method; assay type: functional
How it was run: (§1)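 MICs were determined by CLSI broth methods in Mueller-Hinton broth with 50 mg/liter CaCl2, with or without 1% bovine pulmonary surfactant. Inocula came from single colonies streaked from glycerol stocks onto blood agar and grown at 37°C for ~24 h. Cultures were incubated at 37°C with rotation at 200 rpm.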

[2] = tested on: Streptococcus pneumoniae; assay: Antibacterial activity against daptomycin sensitive Streptococcus pneumoniae 402 by CLSI method; assay type: functional
How it was run: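 S. pneumoniae MIC in CaCl2-supplemented Mueller-Hinton broth (50 mg/liter) with 5% lysed horse blood, following CLSI methods. Colonies were grown on sheep-blood agar at 37°C under 5% CO2. Assay incubation was at 37°C under 5% CO2 without aeration.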

[3] = tested on: Enterococcus faecium; assay: Antibacterial activity against daptomycin resistant Enterococcus faecium 384 by CLSI method; assay type: functional; how it was run: as §1
[4] = tested on: Staphylococcus aureus; assay: Antibacterial activity against daptomycin sensitive and methicillin resistant Staphylococcus aureus 399 by CLSI method; assay type: functional; how it was run: as §1
[5] = tested on: Staphylococcus aureus; assay: Ratio of MIC for Staphylococcus aureus 42 in presence of 1% bovine pulmonary surfactant to MIC for Staphylococcus aureus 42 in absence of 1% bovine pulmonary surfactant; assay type: functional
How it was run: (§2)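 Broth MIC in Mueller-Hinton broth with 50 mg/liter CaCl2, run with or without 1% bovine pulmonary surfactant, following CLSI methods. Colonies came from frozen stocks streaked on sheep-blood tryptic soy agar (37°C, ~24 h). Incubation was at 37°C with rotation at 200 rpm. The ratio is MIC with surfactant divided by MIC without.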

[6] = tested on: Staphylococcus aureus; assay: Antibacterial activity against daptomycin sensitive and methicillin resistant Staphylococcus aureus MW2 by CLSI method; assay type: functional; how it was run: as §1
[7] = tested on: Escherichia coli; assay: Antibacterial activity against imp4213 mutant Escherichia coli BAS849 by CLSI method; assay type: functional; how it was run: as §1
[8] = tested on: Staphylococcus aureus; assay: Antibacterial activity against daptomycin resistant Staphylococcus aureus 1695 by CLSI method; assay type: functional; how it was run: as §1
[9] = tested on: Staphylococcus aureus; assay: Antibacterial activity against Staphylococcus aureus 42 in absence of 1% bovine pulmonary surfactant by CLSI method; assay type: functional; settings: Staphylococcus aureus, 42, Pulmonary surfactant; how it was run: as §2
[10] = tested on: Enterococcus faecium; assay: Antibacterial activity against daptomycin sensitive Enterococcus faecium 14 by CLSI method; assay type: functional; how it was run: as §2
[11] = tested on: Staphylococcus aureus; assay: Antibacterial activity against Staphylococcus aureus 42 in presence of 1% bovine pulmonary surfactant by CLSI method; assay type: functional; settings: Staphylococcus aureus, 42, Pulmonary surfactant; how it was run: as §2
[12] = tested on: Enterococcus faecalis; assay: Antibacterial activity against daptomycin resistant Enterococcus faecalis 312 by CLSI method; assay type: functional; how it was run: as §1
[13] = tested on: Staphylococcus aureus; assay: Antibacterial activity against methicillin resistant Staphylococcus aureus 1616 by CLSI method; assay type: functional; how it was run: as §1
[14] = tested on: Enterococcus faecalis; assay: Antibacterial activity against daptomycin sensitive Enterococcus faecalis 201 by CLSI method; assay type: functional; how it was run: as §2
[15] = tested on: Streptococcus pneumoniae; assay: Antibacterial activity against Streptococcus pneumoniae infected in CD1 mouse pneumonia model assessed as lung bacterial load at 6.25 mg/kg, sc administered at 1 and 4 hrs after bacterial challenge measured 24 hrs post infection (reference value: 2.69x10^8 CFU/ml); settings: route subcutaneous
[16] = tested on: Streptococcus pneumoniae; assay: Antibacterial activity against Streptococcus pneumoniae infected in CD1 mouse pneumonia model assessed as lung bacterial load at 12.5 mg/kg, sc administered at 1 and 4 hrs after bacterial challenge measured 24 hrs post infection (reference value: 2.69x10^8 CFU/ml); settings: route subcutaneous
[17] = tested on: Streptococcus pneumoniae; assay: Antibacterial activity against Streptococcus pneumoniae infected in CD1 mouse pneumonia model assessed as lung bacterial load at 25 mg/kg, sc administered at 1 and 4 hrs after bacterial challenge measured 24 hrs post infection (reference value: 2.69x10^8 CFU/ml); settings: route subcutaneous

Compound | MIC [1] [µg/mL] | MIC [2] [µg/mL] | MIC [3] [µg/mL] | MIC [4] [µg/mL] | Ratio [5] | MIC [6] [µg/mL] | MIC [7] [µg/mL] | MIC [8] [µg/mL] | MIC [9] [µg/mL] | MIC [10] [µg/mL] | MIC [11] [µg/mL] | MIC [12] [µg/mL] | MIC [13] [µg/mL] | MIC [14] [µg/mL] | CFU/ml [15] | CFU/ml [16] | CFU/ml [17]
CC[C@H](C)[C@@H]1NC(=O)[C@H]([C@H](C)CC(=O)O)NC(=O)[C@@H](CC(N)=O)NC(=O)CNC(=O)[C@@H]([C@H](OC)C(=O)O)NC(=O)[C@@H](CO)NC(=O)[C@H](CC(=O)O)NC(=O)[C@H](C)NC(=O)CN(C)C(=O)[C@@H](NC(=O)[C@@H](NC(=O)[C@@H](CCC(=O)O)NC(=O)[C@H](Cc2c[nH]c3ccccc23)NC(=O)CCCCCCCC(C)C)[C@H](O)C(N)=O)[C@H](C)OC1=O | 1 (≈ 0.613 µM) | 0.25 (≈ 0.153 µM) | 32 (≈ 19.6 µM) | 1 (≈ 0.613 µM) | 16 | 0.5 (≈ 0.306 µM) | 16 (≈ 9.81 µM) | 4 (≈ 2.45 µM) | 1 (≈ 0.613 µM) | 4 (≈ 2.45 µM) | 16 | 128 (≈ 78.4 µM) | 8 (≈ 4.9 µM) | 4 (≈ 2.45 µM) |  |  | 
CCCCCCCCCC(=O)N[C@@H](Cc1c[nH]c2ccccc12)C(=O)N[C@H](CC(N)=O)C(=O)N[C@@H](CC(=O)O)C(=O)N[C@@H]1C(=O)NCC(=O)N[C@@H](CCCN)C(=O)N[C@@H](CC(=O)O)C(=O)N[C@H](C)C(=O)N[C@@H](CC(=O)O)C(=O)NCC(=O)N[C@H](CO)C(=O)N[C@@H]([C@H](C)CC(=O)O)C(=O)N[C@@H](CC(=O)c2ccccc2N)C(=O)O[C@@H]1C | 1 (≈ 0.617 µM) | 0.25 (≈ 0.154 µM) | 32 (≈ 19.7 µM) | 0.5 (≈ 0.309 µM) | 128 | 1 (≈ 0.617 µM) | 128 (≈ 79 µM) | 4 (≈ 2.47 µM) | 0.5 (≈ 0.309 µM) | 2 (≈ 1.23 µM) | 64 | 128 (≈ 79 µM) | 16 (≈ 9.87 µM) | 2 (≈ 1.23 µM) |  |  | 
CN[C@H](CC(C)C)C(=O)N[C@H]1C(=O)N[C@@H](CC(N)=O)C(=O)N[C@H]2C(=O)N[C@H]3C(=O)N[C@H](C(=O)N[C@H](C(=O)O)c4cc(O)cc(O)c4-c4cc3ccc4O)[C@H](O)c3ccc(c(Cl)c3)Oc3cc2cc(c3O[C@@H]2O[C@H](CO)[C@@H](O)[C@H](O)[C@H]2O[C@H]2C[C@](C)(N)[C@H](O)[C@H](C)O2)Oc2ccc(cc2Cl)[C@H]1O [VANCOMYCIN] |  |  |  |  |  |  |  |  |  |  |  |  |  |  | 1.81e+07 | 285000 | 9
